Results as given in ChEMBL document CHEMBL3992547, “Antimicrobial activity of rhodanine-3-acetic acid derivatives” (Bioorg Med Chem, 2017).
Values after ≈ are worked out from the molar mass of the structure shown. Active and inactive are the calls of the source. The rule behind the calls is not given here.

How the values were obtained:
[1] = tested on: Staphylococcus epidermidis; experiment: Antibacterial activity against Staphylococcus epidermidis H 6966/08 incubated for 24 hrs under dark condition by microdilution broth assay; assay type: functional; details: H 6966/08, 24 h
How it was run: (§1)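 Broth microdilution per M07-A07, modified, in Mueller-Hinton broth adjusted to pH 7.4 (±0.2). Inoculum is prepared in sterile water to McFarland 0.5 (1.5 × 10⁸ CFU/mL). Plates are incubated in the dark at 35 °C in humid air. MIC is read after 24 and 48 h as at least 95% growth reduction versus control (IC₉₅).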

[2] = tested on: Mycobacterium tuberculosis; experiment: Antimycobacterial activity against Mycobacterium tuberculosis H37Rv 331/88 measured after 14 days by micromethod; assay type: functional; details: H37Rv 331/88, 336 h
Mycobacterium avium [3] = experiment: Antimycobacterial activity against Mycobacterium avium 330/88 measured after 14 days by micromethod; assay type: functional; details: 330/88, 336 h
Escherichia coli [4] = experiment: Antibacterial activity against Escherichia coli CCM 4517 incubated for 48 hrs under dark condition by microdilution broth assay; assay type: functional; details: CCM 4517, 48 h; how it was run: as §1
Pseudomonas aeruginosa = experiment: Antibacterial activity against Pseudomonas aeruginosa CCM 1961 up to 500 uM incubated for 24 to 48 hrs under dark condition by microdilution broth assay; assay type: functional; how it was run: as §1
Klebsiella pneumoniae [5] = experiment: Antibacterial activity against ESBL positive Klebsiella pneumoniae J 14368/08 up to 500 uM incubated for 24 to 48 hrs under dark condition by microdilution broth assay; assay type: functional; how it was run: as §1
Staphylococcus aureus [6] = experiment: Antibacterial activity against methicillin-resistant Staphylococcus aureus H 5996/08 incubated for 48 hrs under dark condition by microdilution broth assay; assay type: functional; details: H 5996/08, 48 h
How it was run: (§2)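 Microdilution broth method modified per M07-A07, in Mueller-Hinton broth adjusted to pH 7.4 (±0.2). Inoculum made in sterile water to 0.5 McFarland (1.5 × 10⁸ CFU/mL). Plates incubated in the dark at 35 °C in a humid atmosphere, with reads at 24 and 48 h. MIC taken as at least 95% growth reduction (IC₉₅) versus control.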

Mycobacterium kansasii [7] = experiment: Antimycobacterial activity against Mycobacterium kansasii isolate 235/80 after 21 days by micromethod; assay type: functional; details: isolate 235/80, 504 h
Mycobacterium kansasii [8] = experiment: Antimycobacterial activity against Mycobacterium kansasii isolate 6509/96 after 14 days by micromethod; assay type: functional; details: isolate 6509/96, 336 h
[9] = Solubility of the compound in Sula's semisynthetic medium up to 1 mM; assay type: physicochemical
Staphylococcus aureus [10] = experiment: Antibacterial activity against Staphylococcus aureus CCM 4516/08 incubated for 48 hrs under dark condition by microdilution broth assay; assay type: functional; details: CCM 4516/08, 48 h; how it was run: as §1
Enterococcus [11] = experiment: Antibacterial activity against Enterococcus sp. J 14365/08 incubated for 24 hrs under dark condition by microdilution broth assay; details: J 14365/08, 24 h
Lichtheimia corymbifera = experiment: Antifungal activity against Absidia corymbifera 272 after 24 to 48 hrs hrs by microdilution broth assay; assay type: functional
How it was run: (§3)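 Broth microdilution per CLSI M27-A3 and M38-A2 in RPMI 1640 with glutamine, buffered to pH 7.0 with MOPS. Compounds are diluted in DMSO. Final inoculum is 5 × 10³ CFU/mL for yeasts and 0.5–5 × 10⁴ CFU/mL for moulds. Plates are incubated in the dark at 35 °C in humid air and read visually and/or at 540 nm after 24 and 48 h. MIC is ≥80% growth reduction (IC₈₀) for yeasts and ≥50% (IC₅₀) for filamentous fungi.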

Enterococcus [12] = experiment: Antibacterial activity against Enterococcus sp. J 14365/08 incubated for 48 hrs under dark condition by microdilution broth assay; details: J 14365/08, 48 h
Staphylococcus aureus [13] = experiment: Antibacterial activity against methicillin-resistant Staphylococcus aureus H 5996/08 incubated for 24 hrs under dark condition by microdilution broth assay; assay type: functional; details: H 5996/08, 24 h; how it was run: as §2
Pichia kudriavzevii = experiment: Antifungal activity against Candida krusei E28 after 24 to 48 hrs hrs by microdilution broth assay; assay type: functional; how it was run: as §3
[14] = tested on: Staphylococcus epidermidis; experiment: Antibacterial activity against Staphylococcus epidermidis H 6966/08 incubated for 48 hrs under dark condition by microdilution broth assay; assay type: functional; details: H 6966/08, 48 h; how it was run: as §1
[15] = tested on: Mycobacterium tuberculosis; experiment: Antimycobacterial activity against Mycobacterium tuberculosis H37Rv 331/88 measured after 21 days by micromethod; assay type: functional; details: H37Rv 331/88, 504 h
Mycobacterium kansasii [16] = experiment: Antimycobacterial activity against Mycobacterium kansasii isolate 235/80 after 14 days by micromethod; assay type: functional; details: isolate 235/80, 336 h
Mycobacterium kansasii [17] = experiment: Antimycobacterial activity against Mycobacterium kansasii isolate 6509/96 after 7 days by micromethod; assay type: functional; details: isolate 6509/96, 168 h
Klebsiella pneumoniae [18] = experiment: Antibacterial activity against Klebsiella pneumoniae D 11750/08 up to 500 uM incubated for 24 to 48 hrs under dark condition by microdilution broth assay; assay type: functional; how it was run: as §1
Mycobacterium avium [19] = experiment: Antimycobacterial activity against Mycobacterium avium 330/88 measured after 21 days by micromethod; assay type: functional; details: 330/88, 504 h
Mycobacterium kansasii [20] = experiment: Antimycobacterial activity against Mycobacterium kansasii isolate 235/80 after 7 days by micromethod; assay type: functional; details: isolate 235/80, 168 h
Staphylococcus aureus [21] = experiment: Antibacterial activity against Staphylococcus aureus CCM 4516/08 incubated for 24 hrs under dark condition by microdilution broth assay; assay type: functional; details: CCM 4516/08, 24 h; how it was run: as §1
Mycobacterium kansasii [22] = experiment: Antimycobacterial activity against Mycobacterium kansasii isolate 6509/96 after 21 days by micromethod; assay type: functional; details: isolate 6509/96, 504 h
Escherichia coli [23] = experiment: Antibacterial activity against Escherichia coli CCM 4517 incubated for 24 hrs under dark condition by microdilution broth assay; assay type: functional; details: CCM 4517, 24 h; how it was run: as §1

Row | Compound | MIC95 [1] | MIC [2] | MIC (Mycobacterium avium [3]) | MIC95 (Escherichia coli [4]) | Activity (Pseudomonas aeruginosa) | Activity (Klebsiella pneumoniae [5]) | MIC95 (Staphylococcus aureus [6]) | MIC (Mycobacterium kansasii [7]) | MIC (Mycobacterium kansasii [8]) | solubility [9] | MIC95 (Staphylococcus aureus [10]) | Activity (Lichtheimia corymbifera) | Activity (Pichia kudriavzevii) | MIC [15] | MIC (Mycobacterium kansasii [16]) | MIC (Mycobacterium kansasii [17]) | Activity (Klebsiella pneumoniae [18]) | MIC (Mycobacterium avium [19]) | MIC (Mycobacterium kansasii [20]) | MIC (Mycobacterium kansasii [22]) | other results
1 | O=C(CN1C(=O)/C(=C/c2cc(Cl)ccc2O)SC1=S)Nc1ccc(Cl)cc1 | 250 µM (≈ 110 µg/mL) | 16 µM (≈ 7.03 µg/mL) | 250 µM (≈ 110 µg/mL) | > 250 µM | inactive | inactive | > 250 µM | 250 µM (≈ 110 µg/mL) | 250 µM (≈ 110 µg/mL) | Insoluble | > 250 µM | inactive | inactive | 32 µM (≈ 14.1 µg/mL) | 125 µM (≈ 54.9 µg/mL) | 125 µM (≈ 54.9 µg/mL) | inactive | 250 µM (≈ 110 µg/mL) | 125 µM (≈ 54.9 µg/mL) | 250 µM (≈ 110 µg/mL) | MIC95 (Enterococcus [11]): > 250 µM; MIC95 (Enterococcus [12]): > 250 µM; MIC95 (Staphylococcus aureus [13]): 125 µM (≈ 54.9 µg/mL); MIC95 [14]: > 250 µM; MIC95 (Staphylococcus aureus [21]): 250 µM (≈ 110 µg/mL); MIC95 (Escherichia coli [23]): > 250 µM
2 | O=C(CN1C(=O)CSC1=S)Nc1ccc(Cl)cc1 | 500 µM (≈ 150 µg/mL) | 32 µM (≈ 9.63 µg/mL) | 1000 µM (≈ 301 µg/mL) | > 500 µM | inactive | inactive | > 500 µM | 500 µM (≈ 150 µg/mL) | 250 µM (≈ 75.2 µg/mL) | Soluble | > 500 µM | inactive | inactive | 62.5 µM (≈ 18.8 µg/mL) | 500 µM (≈ 150 µg/mL) | 125 µM (≈ 37.6 µg/mL) | inactive | 1000 µM (≈ 301 µg/mL) | 250 µM (≈ 75.2 µg/mL) | 250 µM (≈ 75.2 µg/mL) | MIC95 (Enterococcus [11]): 500 µM (≈ 150 µg/mL); MIC95 (Enterococcus [12]): > 500 µM; MIC95 (Staphylococcus aureus [13]): > 500 µM; MIC95 [14]: > 500 µM; MIC95 (Staphylococcus aureus [21]): > 500 µM; MIC95 (Escherichia coli [23]): > 500 µM
3 | O=C(O)CN1C(=O)/C(=C/c2cc(Cl)ccc2O)SC1=S | 62.5 µM (≈ 20.6 µg/mL) | 32 µM (≈ 10.6 µg/mL) | 62.5 µM (≈ 20.6 µg/mL) | > 500 µM | inactive | inactive | 125 µM (≈ 41.2 µg/mL) | 62.5 µM (≈ 20.6 µg/mL) | 62.5 µM (≈ 20.6 µg/mL) | Soluble | 250 µM (≈ 82.4 µg/mL) | inactive | inactive | 62.5 µM (≈ 20.6 µg/mL) | 62.5 µM (≈ 20.6 µg/mL) | 32 µM (≈ 10.6 µg/mL) | inactive | 62.5 µM (≈ 20.6 µg/mL) | 32 µM (≈ 10.6 µg/mL) | 125 µM (≈ 41.2 µg/mL) | MIC95 (Enterococcus [11]): 125 µM (≈ 41.2 µg/mL); MIC95 (Enterococcus [12]): 500 µM (≈ 165 µg/mL); MIC95 (Staphylococcus aureus [13]): 125 µM (≈ 41.2 µg/mL); MIC95 [14]: 62.5 µM (≈ 20.6 µg/mL); MIC95 (Staphylococcus aureus [21]): 250 µM (≈ 82.4 µg/mL); MIC95 (Escherichia coli [23]): 500 µM (≈ 165 µg/mL)
4 | O=C(CN1C(=O)/C(=C/c2ccccc2O)SC1=S)Nc1ccc(Cl)cc1 |  | 8 µM (≈ 3.24 µg/mL) | 62.5 µM (≈ 25.3 µg/mL) |  | inactive | inactive |  | 125 µM (≈ 50.6 µg/mL) | 125 µM (≈ 50.6 µg/mL) | Soluble |  | inactive | inactive | 16 µM (≈ 6.48 µg/mL) | 62.5 µM (≈ 25.3 µg/mL) | 62.5 µM (≈ 25.3 µg/mL) | inactive | 125 µM (≈ 50.6 µg/mL) | 32 µM (≈ 13 µg/mL) | 125 µM (≈ 50.6 µg/mL) | 
5 | O=C(O)CN1C(=O)CSC1=S [RHODANINE-3-ACETIC ACID] |  | 1000 µM (≈ 191 µg/mL) | 1000 µM (≈ 191 µg/mL) |  |  |  |  | 1000 µM (≈ 191 µg/mL) | 1000 µM (≈ 191 µg/mL) |  |  |  |  | 1000 µM (≈ 191 µg/mL) | 1000 µM (≈ 191 µg/mL) | 1000 µM (≈ 191 µg/mL) |  | 1000 µM (≈ 191 µg/mL) | 1000 µM (≈ 191 µg/mL) | 1000 µM (≈ 191 µg/mL) | 
6 | Cc1ccc(NC(=O)CN2C(=O)CSC2=S)cc1 |  | 500 µM (≈ 140 µg/mL) | 1000 µM (≈ 280 µg/mL) |  | inactive | inactive |  | 500 µM (≈ 140 µg/mL) | 500 µM (≈ 140 µg/mL) | Soluble |  | inactive | inactive | 500 µM (≈ 140 µg/mL) | 500 µM (≈ 140 µg/mL) | 500 µM (≈ 140 µg/mL) | inactive | > 1000 µM | 250 µM (≈ 70.1 µg/mL) | 500 µM (≈ 140 µg/mL) | 
